CHO parental Ca: counter-screen for OX1R antagonists: effect in parental CHO cells. AID 463079. 330,000 compounds, 0.63% hits. parental CHO-K1, ATP-induced calcium, Fluo-8 fluorescence. inhibition, % at 5.6 µM;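 active = inhibition above that plate's mean sample inhibition plus 3 SD, cut at about 26% in these data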;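 also: 0% = ATP-challenged DMSO wells and 100% = DMSO wells without ATP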
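test system = CHO parental line | reagent = ATP stimulus | measured by = intracellular calcium via Fluo-8 no-wash fluorescent dye | control set = ATP and no-ATP DMSO wells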
GPR7 antag: antagonists of human GPR7 (neuropeptides B/W receptor 1); P48145; 290,000 compounds, 1.1% hits; GPR7-expressing cells, fluorescence antagonist assay; inhibition, % at 4.4 µM; in the data active = inhibition above about 16%, passing the limit was not always enough;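 also: cells stimulated with the agonist NPW; 0% = agonist with vehicle and 100% = vehicle without agonist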
OX1R antag-1: antagonists of human orexin 1 receptor; O43613; CHO/OX1R cells, Fluo-8 calcium fluorescence, orexin A; inhibition, % at 5 µM; 330,000 compounds, 0.43% hits; AID 434989;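 active = inhibition above its plate's threshold, mean inhibition of all tested compounds on the plate plus 3 SD, cut at about 37% in these data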;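 also: 0% = orexin A challenge wells and 100% = SB-334867-A antagonist wells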
Target sequence (O43613 whole entry, looked up): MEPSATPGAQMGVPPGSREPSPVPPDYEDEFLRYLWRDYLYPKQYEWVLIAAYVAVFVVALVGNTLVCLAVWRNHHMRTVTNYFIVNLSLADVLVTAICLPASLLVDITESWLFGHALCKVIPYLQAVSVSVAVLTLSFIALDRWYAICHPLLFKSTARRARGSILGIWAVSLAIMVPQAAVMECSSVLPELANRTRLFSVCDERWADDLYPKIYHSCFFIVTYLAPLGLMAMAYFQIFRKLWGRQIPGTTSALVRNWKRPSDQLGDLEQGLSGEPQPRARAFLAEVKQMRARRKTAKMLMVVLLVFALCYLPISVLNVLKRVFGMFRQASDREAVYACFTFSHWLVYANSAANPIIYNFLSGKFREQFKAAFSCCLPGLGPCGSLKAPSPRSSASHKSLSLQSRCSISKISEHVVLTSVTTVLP
TAAR1 antag: antagonists of human TAAR1 | Q96RJ0 | CHO RD-HGA16 TAAR1, Fluo-8 calcium fluorescence, antagonist | inhibition, % at 3 µM | 360,000 compounds, 1.5% hits;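 active = inhibition above a per-plate cutoff, the mean inhibition of test compounds on that plate plus 3 SD, cut at about 49% in these data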;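 also: 0% = DMSO plus EC80 beta-PEA response and 100% = DMSO alone without agonist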
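Test system: CHO RD-HGA16 cells bearing hTAAR1 | Reagent: β-PEA, EC80 | Compound dosing: 3 µM, single point | Schedule: Dye loading 75 min at 37 °C, then 30 min room temperature | Signal: Calcium fluorescence with Fluo-8 | Evaluation: Percent inhibition of PEA-evoked calcium signal, max/basal emission ratio | Control set: DMSO-only wells and EC80 β-PEA-stimulated wells | Repeats: Singlicate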
OX1R antag-2: blocks the human orexin 1 receptor. 330,000 compounds, 1.8% hits. OX1R-expressing cells, FRET antagonist read-out. O43613. inhibition, % at 6.6 µM; in the data active = inhibition mostly above about 38%, no sharp cut-off; inactive = mostly below about 40%;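 also: 0% = agonist challenge alone and 100% = reference antagonist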
TAAR1 agonist: agonists of human TAAR1; Q96RJ0; CHO RD-HGA16 TAAR1, Fluo-8 calcium fluorescence; vehicle wells 0%, saturating PEA agonist 100%; activation, % at 3 µM; 360,000 compounds, 0.99% hits; AID 624467;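 active = activation above the mean activation of all test compounds in the run plus 3 SD, cut at about 38% in these data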
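Test system: RD-HGA16 (CHO) cells co-expressing Gα16 and hTAAR1 / Benchmarks: DMSO vehicle as 0%, PEA at EC100 as 100% / Repeats: no replicates (n 1) / Measure: % activation from peak over basal fluorescence ratio, DMSO-to-PEA scaled / Timing: 17-24 h plating, Fluo-8 75 min 37 °C, 30 min RT / Technique: kinetic Fluo-8 calcium fluorescence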
Numbers without * were called inactive. Most compounds without a hit are left out; they make up all but 4.6% or so of the library.

For O=C(CN1C(=O)S/C(=C\c2ccccc2)C1=O)NNC(=O)c1ccccc1O the results were CHO parental Ca 10, GPR7 antag -7, OX1R antag-1 9, TAAR1 antag -1, OX1R antag-2 42 and TAAR1 agonist -1.
Screening O=C(C[C@@H]1C/C=C\C[C@@H](Cc2ccc(F)cc2)C(=O)OCCNC1=O)NCCO returned CHO parental Ca -5, OX1R antag-1 -12, TAAR1 antag 8, OX1R antag-2 3 and TAAR1 agonist 7.
`O=C(NCC1CCCCC1)c1cccc([N+](=O)[O-])c1` gave CHO parental Ca -6, GPR7 antag -2, OX1R antag-1 -9, TAAR1 antag -2, OX1R antag-2 3 and TAAR1 agonist -1.
COCCN(CCOC)C(=O)COC(=O)c1cc([N+](=O)[O-])ccc1Cl was read as CHO parental Ca -11, GPR7 antag -12, OX1R antag-1 -4, TAAR1 antag -27, OX1R antag-2 48* and TAAR1 agonist 1.
O=C(NCc1cccc(F)c1)c1cccc2c1C(=O)c1ccc(N3CCC(Cc4ccccc4)CC3)cc1S2(=O)=O was read as CHO parental Ca 42*, OX1R antag-1 40 and OX1R antag-2 15.
`COc1cccc(C2=Nn3c(nnc3-c3ccccc3O)SC2)c1` gave CHO parental Ca -11, GPR7 antag 14, OX1R antag-1 -16, TAAR1 antag 5, OX1R antag-2 15 and TAAR1 agonist 0.
For Cc1cccc2c1-c1sc(C(=O)Nc3cccc([N+](=O)[O-])c3C)cc1CO2 the results were CHO parental Ca 7, GPR7 antag -17, OX1R antag-1 -7, TAAR1 antag 37, OX1R antag-2 27 and TAAR1 agonist 1.
For O=C(CSc1nnc(Cn2nnc3ccccc32)o1)N(Cc1ccc(Cl)cc1)c1ccccc1 the results were CHO parental Ca 66*, GPR7 antag 14, OX1R antag-1 53*, TAAR1 antag 29, OX1R antag-2 75* and TAAR1 agonist 18.
`COC(=O)C(NC(=O)c1ccccc1)C(C)(C)SCc1ccccc1` (centres undefined) gave TAAR1 antag 5 and TAAR1 agonist 3.
Screening Oc1ccc(/C=C/c2ccnc3ccccc23)cc1 returned CHO parental Ca 8, GPR7 antag 0, OX1R antag-1 14, TAAR1 antag -11, OX1R antag-2 27 and TAAR1 agonist 14.
CC(C)(C)c1ccc(S(=O)(=O)Nc2ccc(Cc3ccncc3)cc2)cc1 was read as CHO parental Ca 4, GPR7 antag 9, OX1R antag-1 -3, TAAR1 antag 39, OX1R antag-2 4 and TAAR1 agonist 46*.
Screening O=C1c2cc(Cl)ccc2OC2(CCNCC2)C12CC(c1ccc(Cl)cc1)=NO2 (centres undefined) returned CHO parental Ca -2, OX1R antag-1 -22 and OX1R antag-2 19.
`O=C(CSc1cccc(C(F)(F)F)c1)Nc1nnc(C2CC2)s1` gave CHO parental Ca 5, OX1R antag-1 9, TAAR1 antag -24, OX1R antag-2 3 and TAAR1 agonist 3.
Fc1ccc([C@@H]2CCNC[C@H]2COc2ccc3c(c2)OCO3)cc1 was read as CHO parental Ca -5, GPR7 antag 32*, OX1R antag-1 14, TAAR1 antag 5, OX1R antag-2 9 and TAAR1 agonist 20.
For CCOc1ccccc1NC(=O)N1CCc2ccccc2C1 the results were CHO parental Ca -21, GPR7 antag -7, OX1R antag-1 -29, TAAR1 antag 4, OX1R antag-2 29 and TAAR1 agonist 41*.
`CC(C)CCNC(=O)C(c1cccnc1)N(CCc1ccccc1)C(=O)Cn1nnc2ccccc21` (centres undefined) gave CHO parental Ca -15, GPR7 antag -1, OX1R antag-1 -22, TAAR1 antag 8, OX1R antag-2 20 and TAAR1 agonist 39*.
For COc1ccc(C(C)NC(=O)C2CCCO2)cc1OC (centres undefined) the results were CHO parental Ca -7, GPR7 antag -7, OX1R antag-1 -18 and OX1R antag-2 5.
`O=C(NCc1ccccn1)C(C(=O)c1cccc([N+](=O)[O-])c1)n1cc(Cl)ccc1=O` (centres undefined) gave CHO parental Ca 2, GPR7 antag 4, OX1R antag-1 -2, TAAR1 antag -5, OX1R antag-2 6 and TAAR1 agonist 2.
For Cc1ccc(S(=O)(=O)NCCC(=O)OCc2ccc([N+](=O)[O-])cc2)cc1C the results were CHO parental Ca 41*, OX1R antag-1 17, TAAR1 antag 50*, OX1R antag-2 14 and TAAR1 agonist 1.
For COc1cccc(C(=O)Nc2nc(-c3ccc(S(=O)(=O)N4CCOCC4)cc3)cs2)c1 the results were CHO parental Ca 12, GPR7 antag -1, OX1R antag-1 -15, TAAR1 antag 50*, OX1R antag-2 29 and TAAR1 agonist 21.
O=C(CC[C@H]1O[C@@H](n2cnc3c(NC(=O)c4ccccc4)ncnc32)[C@H](O)[C@@H]1O)N[C@@H](CO)c1ccccc1 was read as TAAR1 antag -12 and TAAR1 agonist 0.
For CCCn1c(SCC(=O)Nc2ccccc2-c2ccccc2)nnc1-c1ccoc1C the results were CHO parental Ca -9, GPR7 antag -2, OX1R antag-1 -12, TAAR1 antag 12, OX1R antag-2 59* and TAAR1 agonist 1.
Nc1nc(SCc2ccccc2)c2ncn(C3CCCCC3)c2n1 was read as TAAR1 antag 21 and TAAR1 agonist 0.
Screening CCOC(=O)N1CCN(CC(O)COc2ccccc2C(C)C)CC1 (centres undefined) returned CHO parental Ca -27, GPR7 antag -9, OX1R antag-1 -24, TAAR1 antag 8, OX1R antag-2 11 and TAAR1 agonist 7.
Screening CCC(OCC(O)CN1CCN(CCN2C(=O)c3cccc4cccc(c34)C2=O)CC1)c1ccccc1 (centres undefined) returned CHO parental Ca -31, GPR7 antag -5, OX1R antag-1 -36, TAAR1 antag 2, OX1R antag-2 24 and TAAR1 agonist 8.
CC(NC(=O)COC(=O)c1cc([N+](=O)[O-])ccc1N1CCOCC1)c1ccccc1 (centres undefined) was read as CHO parental Ca -23, GPR7 antag -13, OX1R antag-1 -31, TAAR1 antag -3, OX1R antag-2 51* and TAAR1 agonist 4.
For CN(C)S(=O)(=O)c1cccc(NC(=O)c2cc(-c3cccs3)nc3ccccc23)c1 the results were CHO parental Ca -2, GPR7 antag -1, OX1R antag-1 -3, TAAR1 antag 64*, OX1R antag-2 26 and TAAR1 agonist 16.
